Source: PubChem
Compounds with a hit are over-represented: about 2.2% of the library has one in this group of screens.
DENV2 CPE – inhibitors of DENV2 cytopathic effect, primary screen, cell-based, plate reader, single concentration; 1.7% of 350,000 active; DENV2-infected cells, cytopathic effect rescue; CPE inhibition, % at 9.99 µM; in the data active = CPE inhibition above about 20%, passing the limit was not always enough; inconclusive = no clear call, values can overlap the other calls; tested in BHK-21 cells;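 also: 0% = median of neutral control wells and 100% = median of positive control wells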
Statin myotox sup – suppressors of statin myotoxicity in C2C12 myotubes, primary screen, cell-based, single point, plate reader; 0.78% of 330,000 active; rescue of ATP level, % at 7.49 µM; AID 602340, 2012; C2C12 myotubes + simvastatin, ATP luminescence, 48 h; scaled: DMSO 0, geranylgeraniol control 100;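 active = mean ATP rescue above about 67%, or every replicate alone reaching that limit, limit read from the data, passing the limit was not always enough; inconclusive = no clear call, values can overlap the other calls; inactive = mean under the limit and some replicate under it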;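 also: myotubes were challenged with 10 µM simvastatin during compound exposure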
E-selectin induc – E-selectin induction in HUVECs, primary screen, imaging, HUVEC, immunofluorescence imaging, single point | P16581 | normalized: neutral wells 0, TNF-alpha wells 100 | activation, % at 7.58 µM | 0.37% of 260,000 active;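 active = mean E-selectin-positive cell signal at least 10% of the positive control, reached in at least 60% of replicates, without over 20% cell loss; inconclusive = no rule given, readout overlaps actives, possibly toxicity-flagged; inactive = the rest, including those meeting only one limit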
Target sequence (P16581 whole entry, looked up): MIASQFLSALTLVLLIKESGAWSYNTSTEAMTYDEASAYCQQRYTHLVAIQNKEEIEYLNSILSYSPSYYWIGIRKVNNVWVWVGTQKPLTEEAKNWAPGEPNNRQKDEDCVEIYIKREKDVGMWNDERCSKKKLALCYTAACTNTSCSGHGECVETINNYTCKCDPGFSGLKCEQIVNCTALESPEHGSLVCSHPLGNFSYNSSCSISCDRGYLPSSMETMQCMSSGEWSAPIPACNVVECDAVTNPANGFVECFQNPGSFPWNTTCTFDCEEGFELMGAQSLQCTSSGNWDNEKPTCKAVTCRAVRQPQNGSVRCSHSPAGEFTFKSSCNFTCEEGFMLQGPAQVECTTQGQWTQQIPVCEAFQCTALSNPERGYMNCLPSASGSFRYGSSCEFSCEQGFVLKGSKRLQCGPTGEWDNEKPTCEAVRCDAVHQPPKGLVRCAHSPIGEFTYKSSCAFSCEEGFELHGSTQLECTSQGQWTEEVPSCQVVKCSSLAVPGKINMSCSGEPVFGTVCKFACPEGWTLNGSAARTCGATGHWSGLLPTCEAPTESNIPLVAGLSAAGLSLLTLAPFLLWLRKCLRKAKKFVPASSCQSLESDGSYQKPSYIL
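Assay system: HUVEC primary endothelial cells. Input: 3,000 HUVEC seeded per well. Doses: one compound dose added by pin transfer. Read-out basis: % PE-positive cells. Benchmarks: TNF-alpha high, DMSO low. Detection: immunofluorescence imaging. Buffer or medium: EGM-2, gelatin.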
The depositor's hits bear a star; u = inconclusive; x = no result given.

SMILES | DENV2 CPE | Statin myotox sup | E-selectin induc
CNC(=O)C1=C(C)NC(=S)NC1c1cccs1 (configuration not stated) | 2.9 | -13.7 | x
Cc1ccc(-c2cnc3c(c2)C(=O)N([C@@H](C)CO)C[C@H](C)[C@@H](CN(C)C(=O)c2ccccc2)O3)cc1 | -3.4 | 32.0 | 0.7
O=C1c2ccccc2C(=O)N1CCCn1ccnc1 | -2.1 | 1.0 | 0.9
CO[C@H]1CN(C)C(=O)c2ccc(NS(=O)(=O)c3ccccc3)cc2OC[C@@H](C)N(C)C[C@@H]1C | x | 2.6 | -0.3
CCCNC(=O)N[C@@H]1CC[C@@H](CCn2cc(C3CCCC3)nn2)O[C@H]1CO | 33.2* | 5.2 | -0.1
CN1c2ccc(Br)cc2[C@@H]2[C@@H](CCN2C(=O)C2CCOCC2)[C@H]1CO | -2.6 | -19.8 | -0.2
C[C@H](CO)N1C[C@H](C)[C@@H](CN(C)S(=O)(=O)c2ccccc2)Oc2ccc(NC(=O)CCCN(C)C)cc2CC1=O | 6.8 | -8.6 | u
C[C@@H]1CCCCO[C@H](CN(C)C(=O)Nc2ccc(F)cc2)[C@H](C)CN([C@@H](C)CO)C(=O)c2cc(NC(=O)Nc3cccc4ccccc34)ccc2O1 | -0.8 | 21.2 | 0.3
C[C@H]1CN([C@@H](C)CO)C(=O)Cc2cc(NS(=O)(=O)c3cccs3)ccc2O[C@@H]1CN(C)S(=O)(=O)c1ccccc1 | 41.0* | 5.8 | -0.6
O=C(NC1CCCC1)C(C1CC1)n1c(C2CCCC2)nc2ccccc21 (configuration not stated) | 50.6* | x | 0.3
O=C(c1ccccc1)N1CC[C@@H]2[C@H](CO)Nc3ccc(-c4ccccc4F)cc3[C@@H]21 | 17.4 | 3.5 | 0.5
CN(C)CCCNC(=O)C[C@@H]1CC[C@H](NC(=O)c2ccccc2F)[C@@H](CO)O1 | -4.4 | -7.9 | 0.0
COC(=O)[C@H]1[C@H](CO)[C@H]2Cn3c(cccc3=O)[C@H]2N1CC1CCOCC1 | -0.8 | -0.7 | -0.3
C[C@H](CO)N1C[C@H](C)[C@@H](CN(C)Cc2ccc(C(F)(F)F)cc2)Oc2ccc(NC(=O)Nc3ccc(C(F)(F)F)cc3)cc2C1=O | -24.5 | -5.1 | -0.6
O=C(Nc1ccccc1)C1CC(=O)N(Cc2ccccc2)C1 (configuration not stated) | 0.3 | 2.4 | x
CNC[C@@H]1Oc2ccc(NS(C)(=O)=O)cc2CC(=O)N([C@H](C)CO)C[C@H]1C | u | -23.8 | -0.7
COc1ccc(S(=O)(=O)Nc2ccc3c(c2)C(=O)N([C@@H](C)CO)C[C@@H](C)[C@H](CN(C)C(=O)Nc2c(C)noc2C)OCCCC[C@H](C)O3)cc1 | 10.0 | 89.1* | -0.2
CO[C@@H]1CN(C)C(=O)c2cc(NC(=O)c3ccccc3F)ccc2OC[C@H](C)N(C(C)=O)C[C@H]1C | 8.1 | -9.3 | 0.2
C/C(=N/NC(=O)CNc1ccc(C)cc1)c1ccc(Br)s1 | 4.0 | 29.7 | x
COc1cccc(-c2ccc3c(c2)[C@H]2[C@H](CCN2S(=O)(=O)c2ccccc2OC)[C@@H](CO)N3C)c1 | -23.8 | -1.0 | -0.5
CNC[C@@H]1Oc2ccc(NC(=O)Nc3ccc(OC)cc3)cc2C(=O)N([C@@H](C)CO)C[C@@H]1C | 11.0 | 17.4 | -0.4
C[C@H](CO)N1C[C@H](C)[C@H](CN(C)S(=O)(=O)c2ccccc2)Oc2c(NC(=O)Nc3ccc4c(c3)OCO4)cccc2C1=O | -13.0 | 4.0 | 0.2
CC1CCC(CN2C(Nc3ccccc3)=NC[C@@H]2C)CC1 (some centres not stated) | 40.1* | -11.8 | 0.0
CC(C)C[C@@H]1O[C@H](CCc2ccccc2)Cc2[nH]c(=S)[nH]c(=O)c21 | 5.6 | x | x
Cc1cccn2c(=O)c(/C=N/O)c(Nc3ccccc3F)nc12 | -3.2 | x | 59.3*
SMILES | DENV2 CPE | Statin myotox sup | E-selectin induc
COC(=O)CSc1nc2c(cnn2-c2ccc(F)cc2)c(=O)[nH]1 | -0.9 | 5.4 | -0.4
CC(C)N(C[C@@H]1[C@H](c2ccccc2)[C@@H](CO)N1S(C)(=O)=O)C(=O)CN(C)C | 54.5* | -2.2 | 0.0
CCOC(=O)[C@]12CCC=C1N(Cc1ccc3c(c1)OCO3)C(=O)[C@H](CC(=O)NCCCCc1ccccc1)C2 | -0.1 | x | x
Cc1ccc(S(=O)(=O)N[C@@H]2CC[C@H](CC(=O)NCc3ccc(Cl)c(Cl)c3)O[C@@H]2CO)cc1 | -11.8 | -0.8 | -0.3
CNC[C@@H]1Oc2ncc(C#Cc3cccc(OC)c3)cc2C(=O)N([C@@H](C)CO)C[C@@H]1C | 3.8 | 9.2 | -0.1
C[C@H](CO)N1C[C@H](C)[C@@H](CN(C)S(=O)(=O)c2cn(C)cn2)Oc2ccc(NC(=O)Nc3ccccc3)cc2CC1=O | 5.4 | -3.2 | 0.1
CC(C)NC(=O)N1CC2(C1)[C@H](c1ccccc1)[C@H](CO)N2C(=O)C1CC1 | 17.8 | x | -0.1
N#CCC(=O)N1CCN(C(c2ccccc2)c2ccccc2)CC1 | -1.9 | x | x
C[C@H]1CN([C@@H](C)CO)C(=O)Cc2cc(NC(=O)NC3CCCCC3)ccc2O[C@@H]1CN(C)Cc1ccc(C(=O)Nc2ccccc2N)cc1 | 32.4* | x | x
O=C(OCc1cn([C@H]2CN(C(=O)C3CCCCC3)[C@@H](c3ccccc3)C[C@@H]2O)nn1)c1ccccc1 | 24.9* | 2.6 | x
CCC(=O)N1CC2(CCN(Cc3ccc(Cl)cc3)CC2)c2c([nH]c3cc(OC)ccc23)[C@@H]1CO | -9.3 | x | -0.5
CCC(C)CN1C(=O)CSCC1(C)C(=O)Nc1ccc2c(c1)OCCO2 (configuration not stated) | 31.4* | x | -0.1
C[C@@H]1CN([C@H](C)CO)C(=O)Cc2cc(NC(=O)Nc3ccc4c(c3)OCO4)ccc2O[C@@H]1CN(C)S(=O)(=O)c1cn(C)cn1 | x | -32.8 | -9.0
CO[C@H]1CN(C)C(=O)c2cc(NC(=O)NC(C)C)ccc2OC[C@@H](C)N(Cc2cncnc2)C[C@@H]1C | x | 5.3 | 0.3
CC(=O)c1cccc(NC(=O)CN(c2cccc(F)c2)S(C)(=O)=O)c1 | x | 110.9* | x
COC(=O)C1=C(C)N(Cc2ccc(Cl)cc2)C(=S)NC1c1ccc(Br)cc1 (configuration not stated) | 25.4* | x | 0.5
CCC(=O)Nc1ccc2c(c1)C(=O)N(C)C[C@@H](OC)[C@H](C)CN(C(=O)COC)[C@@H](C)CO2 | 21.1* | -1.7 | 0.3
Cc1cccn2cc(CNc3ccccc3)nc12 | x | 108.6* | x
O=C(CN1CCCC1)Nc1cc(C(F)(F)F)ccc1Cl | x | x | 2.3
CCS(=O)(=O)N1CCCCN2[C@H](CO)[C@H](c3ccc(-c4ccc(C#N)cc4)cc3)[C@H]2C1 | 55.5* | -2.7 | -0.4
CCCc1cn(CC[C@@H]2CC[C@H](NC(=O)Cc3cccnc3)[C@H](CO)O2)nn1 | 5.9 | -3.5 | -0.6
C[C@@H]1CN([C@@H](C)CO)C(=O)Cc2cc(NS(=O)(=O)c3cccs3)ccc2O[C@H]1CN(C)Cc1ccncc1 | 0.8 | -34.6 | x
Cc1noc(C)c1NC(=O)N(C)C[C@H]1OCCCC[C@H](C)Oc2ccc(NC(=O)Cc3ccccc3)cc2C(=O)N([C@@H](C)CO)C[C@@H]1C | 8.8 | x | -0.2
